PubChem BioAssay
A number with no mark means an inactive call.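 The calls were made as follows, unless noted: active = growth inhibition above 25% in both replicates, a cutoff set 3 SD above the mean; inconclusive = above 25% in only one replicate; inactive = the rest.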

Test: S. cerevisiae growth inhibition in permissive medium (OD615), pilot counter-assay for S. cerevisiae lifespan shortening project, permissive growth control (AID 705)
Details: OD615, 24 h, at 10 µM, stronger effect = higher value
Method in brief: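 assay system = Saccharomyces cerevisiae strain carrying genetically modified DeaD replicative-lifespan system | technique = absorbance (optical density) at 615 nm | buffer or medium = permissive raffinose/galactose medium | timing = cells pre-grown 4 h, then 24 h compound exposure, 30 °C humidified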

Structure (SMILES)	growth inhibition
c1ccc(Cn2nnc3c(N4CCOCC4)ncnc32)cc1	-15.8%
CCN(CC)S(=O)(=O)c1ccc(-c2nnco2)cc1	-23.5%
Cc1ccc2nc(NC(=O)CCNS(=O)(=O)c3cccs3)sc2c1	-5.57%
Cn1c(=O)c2c(SCc3cccnc3)nc(CC(C)(C)C)nc2n(C)c1=O	0.2%
Cc1c(Nc2nc3ccccc3nc2N2CCN(c3ccccc3)CC2)c(=O)n(-c2ccccc2)n1C	-2.84%
CC(C)N(Cc1nc(-c2ccc(Cl)cc2)no1)C(=O)CCCN1C(=O)c2ccccc2C1=O	-14.4%
COc1ccc(-c2nc(CSCC(=O)N3CCC(C(N)=O)CC3)c(C)o2)cc1OC	-2.87%
COc1ccc(N(CC(=O)NCc2cccnc2)S(=O)(=O)c2c(C)nn(C)c2C)cc1	-19.9%
O=C(NC1CCCCC1)C1CC(=O)N(c2ccc(Cl)cc2)C1 (stereo not given)	-4.29%
COc1cc(C(=O)NCc2ccco2)c(Br)c(OC)c1OC	-1.05%
COC(=O)C1C(O)=C(C(C)=N)C(=O)CC1(C)C (stereo not given)	-3.89%
Cn1c(SCC(=O)Nc2ccccc2F)nnc1-c1cccnc1	-5.35%
O=C(CCCC(=O)NCC1CCCO1)NCC1CCCO1 (stereo not given)	-1.28%
O=c1[nH]c(NCCCO)nc2c1C1(CCCC1)Cc1ccccc1-2	-1.02%
Fc1ccc(Cc2nnc(-c3cccs3)o2)cc1	-20.1%
Cc1ccc(Cn2nnc3c(=O)n(Cc4ccccc4C)cnc32)cc1	1.6%
COCCOC(=O)C1=C(C)NC2=C(C(=O)CCC2)C1c1ccc(N(C)C)cc1 (stereo not given)	-4.38%
COc1ccc(C2C(C(N)=O)=C(C)Nc3nc(-c4ccccc4Cl)nn32)c(OC)c1 (stereo not given)	-17.8%
CC(=O)N1CCc2cc(C(=O)CN3CCC(C)CC3)ccc21	-5.91%
COc1cccc(OCC(=O)N(Cc2nc(-c3ccc(Cl)cc3)no2)C(C)C)c1	-4.67%

Structure (SMILES)	growth inhibition
CCn1c(-c2cc(OC)ccc2OC)csc1=Nc1c(C)n(C)n(-c2ccccc2)c1=O	-11.1%
NC(=O)SCC(=O)Nc1ccc(Cl)c(Cl)c1	-0.33%
O=C(NCC1CCCO1)C1CC(=O)N(c2ccc(F)c(Cl)c2)C1 (stereo not given)	-7.27%
COc1cc(CO)cc(Br)c1OCC(=O)O	-2.25%
Cn1c(CNC(=O)C(C)(C)C)nc2ccccc21	-11.4%
CCN(CC)c1cccc(OC2=NS(=O)(=O)c3ccccc32)c1	-1.53%
CC(CNC(=O)C1CCCCC1)NC(=O)C1CCCCC1 (stereo not given)	-7.69%
COc1ccc(-c2nc(CSCC(=O)N3CCN(C4CCCCC4)CC3)c(C)o2)cc1OC	-5.55%
Cc1ccc(NS(=O)(=O)c2ccc3c(c2)oc(=O)n3C)cc1F	-11%
Cc1c(C(=O)NCC2CCCO2)oc2ccc(S(=O)(=O)N3CCCCC3)cc12 (stereo not given)	-15.5%
COc1cccc(N2CCN(C(=O)CN(C)S(=O)(=O)c3ccc4c(c3)CCC(=O)N4)CC2)c1	-2.86%
CCOc1ccc(N(CC(=O)N2CCN(c3ccccc3)CC2)S(=O)(=O)c2c(C)noc2C)cc1	1.67%
CC1(C)CC(N2CCN(c3ccccc3)CC2)=CC(=[N+]2CCCC2)C1	-2.24%
O=C(Cn1cnc2c(cnn2-c2ccc(F)cc2)c1=O)NCCc1ccccc1	-1.94%
Cc1nnc(Nc2ccc3c(c2)OCO3)c2ccccc12	-10.6%
O=C(O)CC1C(=O)NCCN1CCCc1ccccc1 (stereo not given)	-11.4%
O=C(CN1CCCCC1)Nc1nnc(-c2ccccc2)s1	-11.4%
COc1ccc(N2C(=O)C3CCCN3C2c2ccc(Cl)cc2)cc1 (stereo not given)	-6.21%
CCOC(=O)c1cnc2c(C)cccc2c1NCc1ccco1	-10.5%
COc1ccc(OC)c(-n2c(SCC(=O)Nc3cc(C)on3)nnc2-c2c[nH]c3ccccc23)c1	-1.04%

Test: S. cerevisiae growth inhibition in restrictive medium, OD615, pilot screen, restrictive growth control, yeast lifespan reduction project (AID 706;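 active = growth inhibition above a set limit, 3 SD over mean compound inhibition, in both replicates, cut at about 43% in these data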;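 also: modified DeaD lifespan yeast strain shifted to restrictive glucose medium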)
Details: OD615, 48 h, at 10 µM, stronger effect = higher value
Method in brief: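 System: modified S. cerevisiae. Buffer or medium: CSMM-D glucose medium. Incubation: 4 h pre-growth plus 48 h compound exposure, 30 °C. Detection: absorbance (optical density) measured at 615 nm.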

Structure (SMILES)	growth inhibition
c1ccc(Cn2nnc3c(N4CCOCC4)ncnc32)cc1	-25.2%
CCN(CC)S(=O)(=O)c1ccc(-c2nnco2)cc1	-16.6%
Cc1ccc2nc(NC(=O)CCNS(=O)(=O)c3cccs3)sc2c1	-7.59%
Cn1c(=O)c2c(SCc3cccnc3)nc(CC(C)(C)C)nc2n(C)c1=O	-12%
Cc1c(Nc2nc3ccccc3nc2N2CCN(c3ccccc3)CC2)c(=O)n(-c2ccccc2)n1C	-9.73%
CC(C)N(Cc1nc(-c2ccc(Cl)cc2)no1)C(=O)CCCN1C(=O)c2ccccc2C1=O	-15.6%
COc1ccc(-c2nc(CSCC(=O)N3CCC(C(N)=O)CC3)c(C)o2)cc1OC	9.12%
COc1ccc(N(CC(=O)NCc2cccnc2)S(=O)(=O)c2c(C)nn(C)c2C)cc1	-19.4%
O=C(NC1CCCCC1)C1CC(=O)N(c2ccc(Cl)cc2)C1 (stereo not given)	1.57%
COc1cc(C(=O)NCc2ccco2)c(Br)c(OC)c1OC	-12.5%
COC(=O)C1C(O)=C(C(C)=N)C(=O)CC1(C)C (stereo not given)	2.82%
Cn1c(SCC(=O)Nc2ccccc2F)nnc1-c1cccnc1	-5.78%
O=C(CCCC(=O)NCC1CCCO1)NCC1CCCO1 (stereo not given)	7.34%
O=c1[nH]c(NCCCO)nc2c1C1(CCCC1)Cc1ccccc1-2	-4.91%
Fc1ccc(Cc2nnc(-c3cccs3)o2)cc1	-0.63%
Cc1ccc(Cn2nnc3c(=O)n(Cc4ccccc4C)cnc32)cc1	-5.54%
COCCOC(=O)C1=C(C)NC2=C(C(=O)CCC2)C1c1ccc(N(C)C)cc1 (stereo not given)	-19.9%
COc1ccc(C2C(C(N)=O)=C(C)Nc3nc(-c4ccccc4Cl)nn32)c(OC)c1 (stereo not given)	-11.2%
CC(=O)N1CCc2cc(C(=O)CN3CCC(C)CC3)ccc21	-4.73%
COc1cccc(OCC(=O)N(Cc2nc(-c3ccc(Cl)cc3)no2)C(C)C)c1	-2.81%

Structure (SMILES)	growth inhibition
CCn1c(-c2cc(OC)ccc2OC)csc1=Nc1c(C)n(C)n(-c2ccccc2)c1=O	-22.9%
NC(=O)SCC(=O)Nc1ccc(Cl)c(Cl)c1	4.16%
O=C(NCC1CCCO1)C1CC(=O)N(c2ccc(F)c(Cl)c2)C1 (stereo not given)	-1.83%
COc1cc(CO)cc(Br)c1OCC(=O)O	-3.28%
Cn1c(CNC(=O)C(C)(C)C)nc2ccccc21	-0.87%
CCN(CC)c1cccc(OC2=NS(=O)(=O)c3ccccc32)c1	0.2%
CC(CNC(=O)C1CCCCC1)NC(=O)C1CCCCC1 (stereo not given)	-6.86%
COc1ccc(-c2nc(CSCC(=O)N3CCN(C4CCCCC4)CC3)c(C)o2)cc1OC	7.03%
Cc1ccc(NS(=O)(=O)c2ccc3c(c2)oc(=O)n3C)cc1F	-10.8%
Cc1c(C(=O)NCC2CCCO2)oc2ccc(S(=O)(=O)N3CCCCC3)cc12 (stereo not given)	-9.72%
COc1cccc(N2CCN(C(=O)CN(C)S(=O)(=O)c3ccc4c(c3)CCC(=O)N4)CC2)c1	-13.8%
CCOc1ccc(N(CC(=O)N2CCN(c3ccccc3)CC2)S(=O)(=O)c2c(C)noc2C)cc1	-1.08%
CC1(C)CC(N2CCN(c3ccccc3)CC2)=CC(=[N+]2CCCC2)C1	-20.8%
O=C(Cn1cnc2c(cnn2-c2ccc(F)cc2)c1=O)NCCc1ccccc1	-1.9%
Cc1nnc(Nc2ccc3c(c2)OCO3)c2ccccc12	-15.2%
O=C(O)CC1C(=O)NCCN1CCCc1ccccc1 (stereo not given)	-8.64%
O=C(CN1CCCCC1)Nc1nnc(-c2ccccc2)s1	-5.87%
COc1ccc(N2C(=O)C3CCCN3C2c2ccc(Cl)cc2)cc1 (stereo not given)	-6.83%
CCOC(=O)c1cnc2c(C)cccc2c1NCc1ccco1	-9.38%
COc1ccc(OC)c(-n2c(SCC(=O)Nc3cc(C)on3)nnc2-c2c[nH]c3ccccc23)c1	6.54%
